The results in this text go back to ChEMBL document CHEMBL1764963, “In vitro and QSAR studies of cucurbitacins on HepG2 and HSC-T6 liver cell lines” (Bioorg Med Chem, 2011).

The source made the active and inactive calls. The calls are words filed in the database; no cut-off is given here.

Data set [1] relates to Radical scavenging activity. Put plainly: Antioxidant activity assessed as DPPH radical scavenging activity at 64 uM after 10 mins. The data set is classed as functional.
Data set [2] can be described thus: (§1) Cytotoxicity against human HepG2 cells after 24 hrs assessed as inhibition of cell viability by MTT assay. It is filed as cell-based. The following applies: human, HepG2 cells; read-out: INH.
Data set [3] is described as follows: Antioxidant activity assessed as inhibition of free radical production at 0.58 mM within 6 mins by ABTS+ decolorization assay. It is filed as functional.
Data set [4] in a line: Inhibition of hyaluronidase activity at 71.68 mM.
Data set [5] concerns HepG2. Put plainly: Hepatoprotective activity in human HepG2 cells assessed as inhibition of CCl4-induced toxicity at 100 uM after 24 hrs by MTT assay. The data set is classed as functional, cell-based. Summed up: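 HepG2 cells grown 10 days in EMEM with 10% FBS, then seeded 24 h at 30,000 cells/ml in 2% FBS. Test agent added together with CCl4 (4.5 x 10^-3 M) for 24 h. Silybin was tested at 1–200 uM. Cucurbitacins were tested at 0.5 and […] their IC50, then at 0.13 and 0.06. MTT read at 570 nm. % protection calculated against CCl4-only and media-only controls. Three experiments, ≥3 replicates each.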

Data set [6] concerns HepG2. Put plainly: Hepatoprotective activity in human HepG2 cells assessed as protection against cell damage after 24 hrs by MTT assay. The data set is classed as functional.
Data set [7] in a line: Cytotoxicity against rat HSC-T6 cell after 24 hrs by MTT assay. It is filed as cell-based. Particulars: rat, hsc-t6, 24 h.
Data set [8] concerns HepG2. The description is as §1. The data set is classed as cell-based. The following applies: human, hepg2, 24 h.
A short description of data set [9]: Antiproliferative activity against serum-stimulated rat HSC-T6 cells after 24 hrs by MTT assay. It is filed as functional, cell-based. Particulars: HSC-T6, 24 h.
Data set [10] has as its system HepG2. The data set can be described thus: Hepatoprotective activity in human HepG2 cells assessed as inhibition of CCl4-induced toxicity after 24 hrs by MTT assay. The data set is classed as functional, cell-based. Particulars: Homo sapiens, HepG2, 24 h.
Another data set relates to HSC-T6. The data set can be described thus: Cytotoxicity against rat HSC-T6 cell up to 300 uM after 24 hrs by MTT assay. The data set is classed as functional, cell-based. In a few lines: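 HSC-T6 rat stellate cells grown 4-5 days in EMEM/10% FBS, then seeded 24 h at 100,000 cells/ml in 2% FBS. Medium replaced with compound in fresh 10% FBS medium, two-fold dilutions across seven wells, for 24 h. Viability by MTT (570 nm) relative to cell-free and untreated controls. Three experiments, ≥3 replicates each.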

`O=C1O[C@H]([C@@H](O)CO)C(O)=C1O`: in data set [1], the inhibition is 50%.
On to `ClC(Cl)(Cl)Cl` [CARBON TETRACHLORIDE], for which the cytotoxicity at 24 h in [2] turned out to be 50%.
As for `Cc1c(C)c2c(c(C)c1O)CCC(C)(C(=O)O)O2` (stereo unspecified), the inhibition in data set [3] is 50%.
In [4], `CCCCC1C(=O)N(c2ccccc2)N(c2ccccc2)C1=O` yielded an inhibition of 50%.
For `COc1cc(C2Oc3cc([C@H]4Oc5cc(O)cc(O)c5C(=O)[C@@H]4O)ccc3OC2CO)ccc1O` (stereo partly specified) [SILIBININ], the inhibition entry with HepG2 [5] was “Active”. Besides, the Activity is 40% in the data set with HepG2 [6], “Non-toxic” in data set [7], “Non-toxic” with HepG2 [8] and “Not toxic” in the data set on HSC-T6. In addition, the figures for the 50% effective concentration (EC50) (in [9]; in the data set on HepG2 [10]) were 18.8 µM and 45 µM, respectively.
